Assay results reported in ChEMBL document CHEMBL4024790 (J Med Chem, 2018).
The source made the active and inactive calls. The rule behind the calls is not given here.

Legend:
[1] = 1-octanol/phosphate buffer solution partition coefficient, log D of the compound at pH 7.4 after 1 hr by LC-MS/MS method; format: physicochemical
[2] = Drug metabolism in rat hepatocytes assessed as 3-(7-methyl-5-(1-methyl-5-(5-(trifluoromethyl)pyridin-2-yl)-1H-pyrazol-4-yl)imidazo[1,5-f][1,2,4]triazin-4-ylamino)propanoic acid formation at 1 to 50 uM after 1 hr by LC-MS/MS analysis; format: ADME, cell-based, Hepatocyte
Procedure, shortened: (§1)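 Rat, dog or human liver microsomes or hepatocytes (P450 0.35–0.5 µM final) incubated with compound at 1, 10 or 50 µM in 100 mM phosphate buffer with 1 mM NADP regenerating system, 37°C for 1 h; quenched with 4 volumes acetonitrile, centrifuged, supernatant evaporated, reconstituted in 5% aqueous acetonitrile and analysed by reversed-phase LC.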

[3] = Drug metabolism in human hepatocytes assessed as 3-(7-methyl-5-(1-methyl-5-(5-(trifluoromethyl)pyridin-2-yl)-1H-pyrazol-4-yl)imidazo[1,5-f][1,2,4]triazin-4-ylamino)propanoic acid formation at 1 to 50 uM after 1 hr by LC-MS/MS analysis; format: ADME, cell-based, Hepatocyte; procedure, shortened: as §1
Canis familiaris [4] = assay: Toxicity in dog assessed as effect on vasculature up to 15 mg/kg/day, po for 14 days by microscopic method; format: organism-based, Canis lupus familiaris; conditions: in vivo, 336 h
Canis familiaris [5] = species on record: Canis familiaris; assay: Toxicity in dog assessed as effect on vasculature up to 1 month by microscopic method; parameters: species or system Canis lupus familiaris; conditions: in vivo
Rattus norvegicus [6] = assay: Reversal of ketamine-induced working memory deficit in Long Evans rat assessed as unbound brain concentration required to show effect at 0.32 mg/kg, sc by radial arm maze assay; format: functional, organism-based
Procedure, shortened: (§2)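 Rats trained in a radial arm maze working-memory task, with deficit induced by ketamine. Compound dosed sc; errors compared with vehicle + ketamine. N = 20–23 per group, Hochberg test. Cbu at the tested doses estimated from satellite pharmacokinetic animals.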

Rattus norvegicus [7] = assay: Reversal of ketamine-induced working memory deficit in Long Evans rat at 1 mg/kg, sc by radial arm maze assay; format: functional, organism-based; procedure, shortened: as §2
Mus musculus = species on record: Mus musculus; assay: Increase in cGMP level in CD-1 mouse brain striatum by immunoassay; format: functional
Procedure, shortened: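 CD-1 mice given compound; brains fixed by focused microwave irradiation, and cortex, striatum and hippocampus dissected and homogenized in 0.5 N HCl, then centrifuged. cGMP in the supernatant measured by enzyme immunoassay. Unbound brain concentration taken from satellite animals. Dose-response and time-course data combined, and a linear Cbu–cGMP model fitted. The Cbu E50 is the projected Cbu giving a 50% rise in cGMP. Statistics by one-way ANOVA with Fisher's PLSD, p<0.05.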

Cytochrome P450 2C9 = Cytochrome P450 2C9 (Homo sapiens, UniProt P11712); assay: Inhibition of recombinant human CYP2C9; format: ADME; conditions: recombinant enzyme
Cytochrome P450 3A = Cytochrome P450 3A (Homo sapiens, UniProt P08684+P20815+Q9HB55+P24462); assay: Inhibition of recombinant human CYP3A; format: ADME; conditions: recombinant enzyme
Aldehyde oxidase = target: T1, Aldehyde oxidase (Homo sapiens, UniProt Q06278); assay: Drug metabolism assessed as aldehyde oxidase (unknown origin)-mediated metabolite formation; format: ADME
T1 sequence (Q06278 whole entry): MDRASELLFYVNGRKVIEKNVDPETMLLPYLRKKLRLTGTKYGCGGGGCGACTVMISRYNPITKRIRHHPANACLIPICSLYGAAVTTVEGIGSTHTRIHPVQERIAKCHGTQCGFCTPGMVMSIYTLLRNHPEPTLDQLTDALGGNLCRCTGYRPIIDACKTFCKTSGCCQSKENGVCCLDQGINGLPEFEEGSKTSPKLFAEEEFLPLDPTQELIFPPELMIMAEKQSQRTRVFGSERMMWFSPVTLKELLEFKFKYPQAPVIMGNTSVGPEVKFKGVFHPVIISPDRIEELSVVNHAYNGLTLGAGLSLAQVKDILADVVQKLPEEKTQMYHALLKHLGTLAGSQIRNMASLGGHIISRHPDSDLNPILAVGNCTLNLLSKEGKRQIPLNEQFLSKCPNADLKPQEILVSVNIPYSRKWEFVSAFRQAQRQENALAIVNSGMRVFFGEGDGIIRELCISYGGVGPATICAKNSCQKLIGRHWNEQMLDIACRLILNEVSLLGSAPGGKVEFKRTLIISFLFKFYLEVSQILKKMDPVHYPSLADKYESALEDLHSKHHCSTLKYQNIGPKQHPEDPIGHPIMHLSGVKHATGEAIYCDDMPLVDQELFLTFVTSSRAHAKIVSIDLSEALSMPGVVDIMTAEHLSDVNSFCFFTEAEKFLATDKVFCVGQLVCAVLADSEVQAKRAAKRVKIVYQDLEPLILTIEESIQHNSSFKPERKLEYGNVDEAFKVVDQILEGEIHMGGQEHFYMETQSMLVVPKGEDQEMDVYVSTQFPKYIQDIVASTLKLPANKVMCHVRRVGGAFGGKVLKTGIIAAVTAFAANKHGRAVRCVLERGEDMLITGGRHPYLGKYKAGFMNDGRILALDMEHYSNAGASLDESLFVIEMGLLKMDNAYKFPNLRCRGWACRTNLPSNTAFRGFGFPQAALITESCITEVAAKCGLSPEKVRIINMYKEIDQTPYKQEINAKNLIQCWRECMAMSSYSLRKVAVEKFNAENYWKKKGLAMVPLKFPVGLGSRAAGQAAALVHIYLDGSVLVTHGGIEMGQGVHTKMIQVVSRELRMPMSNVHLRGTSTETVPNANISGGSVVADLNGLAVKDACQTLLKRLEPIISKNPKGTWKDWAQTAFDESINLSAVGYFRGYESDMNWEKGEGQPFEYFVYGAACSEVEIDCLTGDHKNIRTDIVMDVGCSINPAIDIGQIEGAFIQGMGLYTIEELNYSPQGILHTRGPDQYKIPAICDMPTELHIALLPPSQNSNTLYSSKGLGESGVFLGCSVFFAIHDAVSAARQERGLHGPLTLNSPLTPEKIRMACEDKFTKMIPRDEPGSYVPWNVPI

[8] = Terminal half life in Wistar Han rat at 5 mg/kg, po administered via gavage by LC-MS/MS analysis; format: ADME, organism-based; conditions: in vivo, read-out: beta t1/2 (converted)
[9] = AUC (0 to infinity) in beagle dog at 5 mg/kg, po administered via gavage by LC-MS/MS analysis; format: ADME, organism-based, Canis lupus familiaris; parameters: dose 5 mg/kg, route oral, time infinity; conditions: in vivo
[10] = Plasma clearance in beagle dog at 0.3 mg/kg, iv by LC-MS/MS analysis; format: ADME, organism-based, Canis lupus familiaris
Procedure, shortened: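 Single iv dose to male Wistar-Han rats (1 mg/kg) or dogs (0.3 mg/kg), given as a solution in 20% (w/v) SBECD with HCl. Dose volume 1 mL/kg in rats and 0.4 mL/kg in dogs. Blood taken by carotid artery cannula from 2 min to 24 h into K2EDTA (rat) or K3EDTA (dog) tubes. Plasma analysed by LC-MS/MS with positive electrospray after acetonitrile precipitation with internal standard.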

Chain of Cytochrome P450 2C9 (P11712 whole entry): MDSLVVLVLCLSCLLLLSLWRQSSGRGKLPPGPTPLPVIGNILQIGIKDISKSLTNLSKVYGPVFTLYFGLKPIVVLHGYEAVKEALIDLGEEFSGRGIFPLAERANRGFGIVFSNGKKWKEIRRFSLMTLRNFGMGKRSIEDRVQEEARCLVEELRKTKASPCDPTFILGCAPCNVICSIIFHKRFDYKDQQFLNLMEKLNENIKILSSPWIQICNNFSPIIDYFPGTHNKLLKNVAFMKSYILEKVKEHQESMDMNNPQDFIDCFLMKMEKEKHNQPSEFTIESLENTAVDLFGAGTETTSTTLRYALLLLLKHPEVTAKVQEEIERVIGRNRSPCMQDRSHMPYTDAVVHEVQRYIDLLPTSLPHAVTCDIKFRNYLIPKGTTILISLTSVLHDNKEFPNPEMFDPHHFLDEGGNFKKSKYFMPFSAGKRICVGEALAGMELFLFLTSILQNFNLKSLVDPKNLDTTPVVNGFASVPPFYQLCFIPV

logD at 1 h [1]: 2.3 | Drug metabolism [2]: Metabolite_Detected | Drug metabolism [3]: Metabolite_Detected | inhibition (INH) (Cytochrome P450 2C9): Not Active | inhibition (INH) (Cytochrome P450 3A): Not Active | Drug metabolism (Aldehyde oxidase): Metabolite_Notdetected | half-life [8]: 1.4 h | AUC(0-inf) [9]: 4120 ng·h/mL | clearance [10]: 12.3 mL/min/kg
SMILES: Cc1nc(-c2cnn(C)c2-c2ccc(C(F)(F)F)cn2)c2c(N3CCC3)ncnn12 [PF-05180999]
Activity (Canis familiaris [4]): Non-Toxic | Activity (Canis familiaris [5]): Non-Toxic | Drug uptake(free) (Rattus norvegicus [6]): 12.5 nM | Activity (Rattus norvegicus [7]): inactive | Activity (Mus musculus): Dose-dependent effect
